Measurements collected from several papers.
Protocols differ between the studies behind these lines.
Organism: Plasmodium falciparum
Read-out: parasite growth

SMILES	method	strain	time	notes	measurement	value
CC(=O)[C@@]1(O)[C@H](O)C[C@H]2[C@@H]3CCC4=CC(=O)CC[C@]4(C)[C@H]3CC[C@@]21C		DD2		drug-resistant strain, blood stage	IC50	617 nM
N=C(CC(O)c1cc2c(F)cc(F)cc2c2cc(C(F)(F)F)ccc12)Nc1cc(F)c(F)c(F)c1 (stereo not shown)	ELISA	3D7	72 h	blood stage	IC50	8.7 nM
CCN(CC)CCCC(C)Nc1ccnc2cc(Cl)ccc12 (stereo not shown)		K1		drug-resistant strain	IC50	91.2 nM
COc1cc(/C=C2\CC/C(=C\c3ccc(O)c(OC)c3)C2=O)ccc1O		K1		drug-resistant strain, blood stage	EC50	1470 nM
C[C@@H]1CC[C@H]2[C@@H](C)C(=O)O[C@@H]3O[C@@]4(C)CC[C@@H]1[C@]32OO4		NF54		blood stage	IC50	11.2 nM
COc1cc(/C=C/C(=O)C(=Cc2ccc(O)cc2)C(=O)/C=C/c2ccc(O)c(OC)c2)ccc1O		K1		drug-resistant strain, blood stage	EC50	13300 nM
N=C(N)N/N=C/c1c(Cl)cccc1Cl		DD2		drug-resistant strain, blood stage	IC50	1310 nM
c1cc([C@H]2CC[C@]3(CC2)OO[C@]2(O3)C3CC4CC(C3)CC2C4)ccc1OCCN1CCOCC1		W2		drug-resistant strain, blood stage	IC50	11 nM
N=C(CC(O)c1cc2c(F)cc(F)cc2c2cc(C(F)(F)F)ccc12)NCc1ccc(F)cc1 (stereo not shown)	ELISA	3D7 DD2		blood stage	IC50	> 100 nM
CCN1CCN(Cc2ccc(Nc3nc4ccc(Oc5ccnc(NC(=O)C6CCN(C)CC6)c5)cc4n3C)cc2C(F)(F)F)CC1	flow cytometry	DD2	72 h	blood stage	IC90	166 nM
COc1cc(C=C(C(=O)/C=C/c2ccc(O)c(OC)c2)C(=O)/C=C/c2ccc(O)c(OC)c2)ccc1O		K1		drug-resistant strain, blood stage	EC50	18800 nM
N=C(CC(O)c1cc2c(F)cc(F)cc2c2cc(C(F)(F)F)ccc12)Nc1ccc(-c2ccc(F)cc2)cc1 (stereo not shown)	ELISA	3D7 DD2		blood stage	IC50	~5 nM
CCCCCCCCNC(C)C(O)c1ccc(SC(C)C)cc1 (stereo not shown)		DD2		drug-resistant strain, blood stage	IC50	62.5 nM
N=C(CC(O)c1cc2c(F)cc(F)cc2c2cc(C(F)(F)F)ccc12)Nc1ccc(N2CCC(F)(F)CC2)cc1 (stereo not shown)	ELISA	3D7	72 h	blood stage	IC50	33.6 nM
CO[C@H]1/C=C/O[C@@]2(C)Oc3c(C)c(O)c4c(O)c(c(/C=N/N5CCN(C)CC5)c(O)c4c3C2=O)NC(=O)/C(C)=C\C=C\[C@H](C)[C@H](O)[C@@H](C)[C@@H](O)[C@@H](C)[C@H](OC(C)=O)[C@@H]1C		DD2		drug-resistant strain, blood stage	IC50	573 nM
CCN(CC)CCCC(C)Nc1ccnc2cc(Cl)ccc12 (stereo not shown)		K1		drug-resistant strain, blood stage	EC50	530 nM
N=C(CC(O)c1cc2c(F)cc(F)cc2c2cc(C(F)(F)F)ccc12)Nc1ccc(Br)c(F)c1 (stereo not shown)	ELISA	3D7	72 h	blood stage	IC50	5.3 nM
COc1cc(/C=C/C(=O)C(=Cc2cccc(O)c2)C(=O)/C=C/c2ccc(O)c(OC)c2)ccc1O		K1		drug-resistant strain, blood stage	EC50	11000 nM
N=C(CC(O)c1cc2c(F)cc(F)cc2c2cc(C(F)(F)F)ccc12)Nc1cccc(F)c1 (stereo not shown)	ELISA	3D7 DD2		blood stage	IC50	~2 nM
